Experimental findings from ChEMBL document CHEMBL1155568, “Biological characterization of fusapyrone and deoxyfusapyrone, two bioactive secondary metabolites of Fusarium semitectum” (J Nat Prod, 2000) are described below.

Values after ≈ are worked out from the molar mass of the structure shown.

A short description of data set [1]: Toxicity against Artemia salina larvae. It counts as organism-based. The conditions noted are these: in vivo. The gist of the method:
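Quadruplicate wells; mortality counted after 24 and 36 h at 27 °C. LC50 from probit analysis of dose-mortality data from six independent experiments.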

For data set [2], the system named is Pichia kluyveri. As to the kind of experiment: Antifungal activity against Pichia kluyveri ITEM 1649 at 15 ug/disk by paper disk method. It counts as functional. The method, boiled down:
(§1)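 Agar overlay disk diffusion on plant-derived filamentous fungi and yeasts: 0.7% water-agar seeded with 10^4 conidia/mL or a yeast cell suspension, poured over PDA. 6-mm cellulose disks were loaded from methanolic solutions and air-dried, with nystatin as comparator. Plates ran 24-72 h at 25 °C; inhibition halo was measured over three disks. Agar beneath disks was subcultured on PDA to separate fungicidal from fungistatic, scored in four classes; run twice, averaged.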

Data set [3] concerns Fusarium subglutinans. As to the kind of experiment: Antifungal activity against Fusarium subglutinans at 15 ug/disk by paper disk method. It counts as functional. The method, boiled down: (§2)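 Agar diffusion: a 0.7% water-agar overlay carrying 10^4 conidia/mL (or yeast cells) is poured on PDA. 6-mm cellulose disks loaded with methanolic compound at 5 or 15 µg/disk are air-dried and applied, with nystatin as comparator. Plates incubated 24-72 h at 25 °C; inhibition halo diameter read from three disks. Agar under each disk is subcultured on PDA to score fungicidal/fungistatic effect. Experiment run twice and averaged.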

The test system of data set [4] is Alternaria alternata. Nature of the data set: Antifungal activity against Alternaria alternata ITEM 468 at 15 ug/disk by paper disk method. The class given is functional. The gist of the method: as §2
Data set [5] relates to Alternaria alternata. Nature of the data set: Antifungal activity against Alternaria alternata ITEM 511 at 15 ug/disk by paper disk method. It counts as functional. The method, boiled down:
as §2

In data set [6] the test system is Alternaria alternata. Nature of the data set: Antifungal activity against Alternaria alternata ITEM 526 at 15 ug/disk by paper disk method. It counts as functional. The method, boiled down:
as §2

The subject of data set [7] is Alternaria alternata. As to the kind of experiment: Antifungal activity against Alternaria alternata ITEM 750 at 15 ug/disk by paper disk method. It counts as functional. The gist of the method: as §2
Data set [8] concerns Alternaria citri. As to the kind of experiment: Antifungal activity against Alternaria citri ITEM 466 at 15 ug/disk by paper disk method. It counts as functional. The gist of the method: (§3)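 Agar overlay diffusion: 0.7% water-agar with 10^4 conidia/mL of test fungus poured over PDA; 6-mm cellulose disks impregnated with methanolic compound solution, air-dried. Incubated 25 °C for 24-72 h by fungus; growth-inhibition halo diameter from three replicate disks. Agar under disks then subcultured on PDA to score fungicidal/fungistatic classes. Repeated twice, averaged.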

Data set [9] relates to Ascochyta rabiei. Nature of the data set: Antifungal activity against Ascochyta rabiei ITEM 1067 at 15 ug/disk by paper disk method. The class given is functional. The method, boiled down: as §2
Data set [10] has as its system Aspergillus flavus. Nature of the data set: Antifungal activity against Aspergillus flavus ITEM 9 at 15 ug/disk by paper disk method. The class given is functional. The gist of the method: as §2
Data set [11] has as its system Aspergillus parasiticus. Nature of the data set: Antifungal activity against Aspergillus parasiticus ITEM 11 at 15 ug/disk by paper disk method. The class given is functional. The method, boiled down: as §2
For data set [12], the system named is Botrytis cinerea. Nature of the data set: Antifungal activity against Botrytis cinerea ITEM 966 at 15 ug/disk by paper disk method. The class given is functional. The gist of the method:
as §2

Data set [13] has as its system Botrytis cinerea. As to the kind of experiment: Antifungal activity against Botrytis cinerea at 15 ug/disk by paper disk method. The class given is functional. The gist of the method:
as §2

The subject of data set [14] is Cladosporium cladosporioides. As to the kind of experiment: Antifungal activity against Cladosporium cladosporioides ITEM 2079 at 15 ug/disk by paper disk method. It counts as functional. The method, boiled down: as §2
In data set [15] the test system is Cladosporium cucumerinum. Nature of the data set: Antifungal activity against Cladosporium cucumerinum ITEM 2095 at 15 ug/disk by paper disk method. The class given is functional. The method, boiled down:
as §2

The subject of data set [16] is Colletotrichum gloeosporioides. As to the kind of experiment: Antifungal activity against Colletotrichum gloeosporioides ITEM 1729 at 15 ug/disk by paper disk method. The class given is functional. The method, boiled down:
as §2

Data set [17] deals with Fusarium acuminatum. Nature of the data set: Antifungal activity against Fusarium acuminatum ITEM 795 at 15 ug/disk by paper disk method. The class given is functional. The method, boiled down: as §2
For data set [18], the system named is Fusarium graminearum. As to the kind of experiment: Antifungal activity against Fusarium graminearum ITEM 2 at 15 ug/disk by paper disk method. The class given is functional. The gist of the method: as §3
For data set [19], the system named is Fusarium verticillioides. As to the kind of experiment: Antifungal activity against Fusarium moniliforme ITEM 1497 at 15 ug/disk by paper disk method. The class given is functional. The gist of the method:
as §2

The subject of data set [20] is Fusarium oxysporum. As to the kind of experiment: Antifungal activity against Fusarium oxysporum ITEM 149 at 15 ug/disk by paper disk method. It counts as functional. The method, boiled down: as §2
For data set [21], the system named is Fusarium oxysporum. Nature of the data set: Antifungal activity against Fusarium oxysporum ITEM 1462 at 15 ug/disk by paper disk method. It counts as functional. The method, boiled down:
as §2

In data set [22] the test system is Penicillium verrucosum. Nature of the data set: Antifungal activity against Penicillium verrucosum ITEM 439 at 15 ug/disk by paper disk method. The class given is functional. The gist of the method: as §1
The subject of data set [23] is Fusarium oxysporum f. sp. lycopersici. Nature of the data set: Antifungal activity against Fusarium oxysporum f. sp. lycopersici ITEM 1462 at 15 ug/disk by paper disk method. The class given is functional. The gist of the method:
as §2

For data set [24], the system named is Fusarium incarnatum. As to the kind of experiment: Antifungal activity against Fusarium semitectum ITEM 393 at 15 ug/disk by paper disk method. It counts as functional. The method, boiled down:
as §2

The subject of data set [25] is Plenodomus tracheiphilus. As to the kind of experiment: Antifungal activity against Phoma tracheiphilla ITEM 1605 at 15 ug/disk by paper disk method. It counts as functional. The gist of the method: as §1
In data set [26] the test system is Penicillium brevicompactum. Nature of the data set: Antifungal activity against Penicillium brevicompactum ITEM 449 at 15 ug/disk by paper disk method. The class given is functional. The gist of the method: as §1
Data set [27] concerns Meyerozyma guilliermondii. Nature of the data set: Antifungal activity against Candida guilliermondii ITEM 1638 at 15 ug/disk by paper disk method. It counts as functional. The method, boiled down:
as §2

The subject of data set [28] is Candida maltosa. Nature of the data set: Antifungal activity against Candida maltosa ITEM 1639 at 15 ug/disk by paper disk method. The class given is functional. The gist of the method: as §2
For data set [29], the system named is Kluyveromyces marxianus. As to the kind of experiment: Antifungal activity against Kluyveromyces fragilis ITEM 1657 at 15 ug/disk by paper disk method. The class given is functional. The method, boiled down: as §1
The test system of data set [30] is Kluyveromyces lactis. Nature of the data set: Antifungal activity against Kluyveromyces lactis ITEM 1656 at 15 ug/disk by paper disk method. It counts as functional. The gist of the method:
as §1

Data set [31] relates to Wickerhamomyces anomalus. As to the kind of experiment: Antifungal activity against Pichia anomala ITEM 1625 at 15 ug/disk by paper disk method. The class given is functional. The gist of the method: as §1
Data set [32] concerns Wickerhamomyces anomalus. As to the kind of experiment: Antifungal activity against Pichia anomala ITEM 1661 at 15 ug/disk by paper disk method. The class given is functional. The method, boiled down:
as §1

The subject of data set [33] is Starmera dryadoides. As to the kind of experiment: Antifungal activity against Pichia dryadoides ITEM 1663 at 15 ug/disk by paper disk method. It counts as functional. The method, boiled down: as §1
Data set [34] relates to Meyerozyma guilliermondii. As to the kind of experiment: Antifungal activity against Pichia guilliermondii ITEM 1644 at 15 ug/disk by paper disk method. It counts as functional. The method, boiled down: as §1
In data set [35] the test system is Saccharomyces cerevisiae. As to the kind of experiment: Antifungal activity against Saccharomyces cerevisiae ITEM 1633 at 15 ug/disk by paper disk method. The class given is functional. The gist of the method:
as §1

For data set [36], the system named is Rhodotorula mucilaginosa. As to the kind of experiment: Antifungal activity against Rhodotorula pilimanae at 15 ug/disk by […]. The class given is functional.
Data set [37] deals with Solanum lycopersicum. Nature of the data set: Phytotoxicity in tomato leaf assessed as chlorosis in the leaf at 10^-5 M by tomato cutting assay. The class given is organism-based. The conditions noted are these: in vivo, 10 µM. The gist of the method:
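Young greenhouse tomato plants cut with razor; stems immersed in toxin solutions (10^-3 to 10^-6 M; compound in small MeOH volume diluted with water) 24 h at 22 °C, 12-h photoperiod, fluorescent light. Then moved to distilled water 48 h under same conditions; symptoms (e.g. chlorosis, wilting) scored visually.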

In general, LC50 refers to the concentration lethal to half of the exposed cells or organisms. A higher LC50 goes with a less lethal substance.

Take `CC(=O)OC[C@@H](C)C1=C(O)C(=O)[C@@]2(C)C/C=C(\C)CC/C=C(\C)CC[C@H](O)/C(C)=C/C[C@H]12` [FUSAPROLIFERIN]: in data set [1], the LC50 was 23.7 µg/mL (≈ 53.3 µM).

Regarding NYSTATIN, the Activity in data set [2] stood at 16.5 mm; in data set [3] it was 24 mm. The inhibition zone (IZ) was determined as 30.2 mm in data set [4]; 32.2 mm in data set [5]; 28.7 mm in data set [6]; 29.2 mm in data set [7]; 30 mm in [8]; 38.5 mm in data set [9]. The inhibition zone (IZ) in data set [10] amounted to 29 mm; in data set [11], 28.7 mm; in data set [12], 31.2 mm; in [13] it was 31 mm; in data set [14], 37.3 mm; in data set [15], 32.7 mm. The inhibition zone (IZ) in data set [16] was 38.2 mm; in data set [17], 20.8 mm; in data set [18] it was 25.9 mm; in data set [19], 18.7 mm; in [20], 19.5 mm; in data set [21] it was 20 mm. Further, the inhibition zone (IZ) is 28.2 mm in data set [22]; 21.7 mm in [23]; 27 mm in [24]; 31.8 mm in data set [25]; 18.3 mm in [26]; 20 mm in data set [27]. In addition, the inhibition zone (IZ) in data set [28] was 20 mm; in [29], 19.5 mm; in data set [30], 18 mm; in [31], 18.8 mm; in data set [32], 15 mm; in data set [33], 19 mm. Besides, the inhibition zone (IZ) in data set [34] came to 18.5 mm; in data set [35] it was 21 mm; in data set [36] it was 28.5 mm.

Regarding `CCCCc1ccc(C(=O)O)nc1` [FUSARIC ACID], the result in data set [37] was Active.
